The source made the active and inactive calls. No cut-off for these calls is given here.
How the values were obtained:
[1] = test system: HT-22; assay: Cytotoxicity against mouse HT22 cells up to 100 uM after 24 hrs by LDH-release assay; assay type: cell-based; settings: ht-22, 24 h
Method in brief: (§1)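 HT22 cells exposed to compound alone, without glutamate (cytotoxicity tested up to 100 µM). Cell injury is read as lactate dehydrogenase released into the culture medium, measured with a cytotoxicity detection kit. LDH from control cultures is set at 100%.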

[2] = test system: HT-22; assay: Neuroprotective activity against glutamate-induced neuronal cell death in mouse HT22 cells at 25 to 50 uM after 24 hrs by LDH-release assay relative to control; assay type: functional
Method in brief: (§2)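 HT22 cells exposed to 10 mM glutamate together with compound at 25 or 50 µM for 24 h. Cell death read as LDH released into the culture medium (cytotoxicity detection kit). Control is LDH release from cells incubated without glutamate, set at 100%.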

[3] = test system: HT-22; assay: Neuroprotective activity against glutamate-induced neuronal cell death in mouse HT22 cells at 50 uM after 24 hrs by LDH-release assay relative to control; assay type: functional, cell-based
Method in brief: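 HT22 cells treated 24 h with 10 mM glutamate and compound at 0, 25 or 50 µM. Cell death is read as lactate dehydrogenase released into the culture medium, measured with a cytotoxicity detection kit. LDH of control cultures is set at 100%.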

[4] = test system: HT-22; assay: Neuroprotective activity against glutamate-induced neuronal cell death in mouse HT22 cells at 25 uM after 24 hrs by LDH-release assay relative to control; assay type: functional; method in brief: as §2
[5] = test system: HT-22; assay: Cytotoxicity against mouse HT22 cells after 24 hrs in absence of glutamate by LDH-release assay relative to control; assay type: ADME, cell-based; settings: ht-22, 24 h; method in brief: as §1
[6] = test system: HT-22; assay: Neuroprotective activity against glutamate-induced neuronal cell death in mouse HT22 cells after 24 hrs by LDH-release assay; assay type: functional, cell-based; settings: HT-22, 24 h
Method in brief: (§3)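 HT22 cells co-incubated 24 h with 10 mM glutamate plus compound at 0, 1.0, 2.5, 5.0, 10 or 25 µM. Cell death is read as LDH released into the medium. Control-culture LDH is set at 100%. IC50 values were estimated from this low-dose series; for some compounds, approximate IC50s were corrected by subtracting suppression of basal, glutamate-independent death.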

[7] = test system: HT-22; assay: Neuroprotective activity against glutamate-induced neuronal cell death in mouse HT22 cells at 1 to 10 uM after 24 hrs by LDH-release assay relative to control; assay type: functional, cell-based; method in brief: as §3
[8] = test system: HT-22; assay: Neuroprotective activity against glutamate-induced neuronal cell death in mouse HT22 cells at 1 to 25 uM after 24 hrs by LDH-release assay relative to control; assay type: functional, cell-based; method in brief: as §3
[9] = test system: HT-22; assay: Neuroprotective activity against glutamate-induced neuronal cell death in mouse HT22 cells at 2.5 to 10 uM after 24 hrs by LDH-release assay relative to control; assay type: functional, cell-based; method in brief: as §3
[10] = test system: HT-22; assay: Neuroprotective activity against glutamate-induced neuronal cell death in mouse HT22 cells at 2.5 to 5 uM after 24 hrs by LDH-release assay relative to control; assay type: functional, cell-based; method in brief: as §3

| SMILES | Activity [1] | Activity [2] | also measured |
| --- | --- | --- | --- |
| CN(C)c1ccc(CCCC2C(=O)Nc3ccc(C(F)(F)F)cc32)cc1 (centres undefined) | Non-Toxic | – | – |
| COc1ccc2c(c1)C(C)(CCCc1ccc(N(C)C)cc1)C(=O)N2 (racemic) [listing 1 of 2 here] | – | Active | – |
| CN(C)c1ccc(CCC2C(=O)Nc3ccccc32)cc1 (racemic) | Non-Toxic | – | Activity [3]: Active; Activity [4]: inactive |
| CN(CCCCCC1C(=O)Nc2ccccc21)c1ccccc1 (racemic) | Non-Toxic | Active | – |
| CN(C)c1ccc(CCCC2(C)C(=O)Nc3ccc(F)cc32)cc1 (racemic) | Non-Toxic | >100% | Activity [5]: Non-Toxic; IC50 [6]: 1.2 µM; Activity [7]: Active |
| COc1ccc2c(c1)C(C)(CCCc1ccc(N(C)C)cc1)C(=O)N2 (stereo in doubt; 8a) | – | Active | – |
| CN(C)c1ccc(C(C)(C)CC2C(=O)Nc3ccccc32)cc1 (racemic) | Non-Toxic | – | – |
| COc1ccc2c(c1)C(C)(CCOc1ccc(N(C)C)cc1)C(=O)N2 (racemic) | Non-Toxic | Active | – |
| CN(C)CCCCCCCC1(C)C(=O)Nc2ccccc21 (centres undefined) | Non-Toxic | inactive | – |
| CN(C)c1ccc(C(=O)NCCC2C(=O)Nc3ccccc32)cc1 (racemic) | Non-Toxic | inactive | – |
| CN(C)c1ccc(CCCC2C(=O)N(C)c3ccccc32)cc1 (racemic) | Non-Toxic | >100% | Activity [5]: Non-Toxic |
| COc1ccc2c(c1)C(C)(CCCc1ccc(N(C)C)cc1)C(=O)N2CC(=O)O (racemic) | Non-Toxic | inactive | – |
| CN(C)c1ccc(CCCCC2C(=O)Nc3ccccc32)cc1 (racemic) | Non-Toxic | Active | – |
| COc1ccc2c(c1)C(C)(CCCc1ccc(N(C)C)cc1)C(=O)N2 (racemic) [listing 2 of 2 here] | Non-Toxic | – | – |
| COc1ccc2c(c1)C(C)(CCCc1ccc(N(C)C)cc1)C(=O)N2 (stereo in doubt; 8b) | – | Active | – |
| CN(C)c1ccc(CC2C(=O)Nc3ccccc32)cc1 (racemic) | Non-Toxic | Active | Activity [8]: Active; IC50 [6]: 7.1 µM |
| CN(C)c1cccc(CCCC2C(=O)Nc3ccccc32)c1 (racemic) | Non-Toxic | >100% | Activity [5]: Non-Toxic |
| COc1ccc2c(c1)C(C)(CCCc1ccc(N(C)C)cc1)C(=O)N2CC(=O)N(C)C (centres undefined) | Non-Toxic | – | – |
| CN(C)c1ccc(CCCC2C(=O)Nc3ccccc32)cc1 (racemic) | Non-Toxic | Active | IC50 [6]: 5.5 µM; Activity [9]: Active |
| COc1ccc2c(c1)C1(CCN(c3ccccc3)CC1)C(=O)N2 | Non-Toxic | inactive | – |
| O=C1O[C@H]([C@@H](O)CO)C(O)=C1O [ASCORBIC ACID] | – | – | Activity [4]: 50% |
| COCCOc1ccc2c(c1)C(C)(CCCc1ccc(N(C)C)cc1)C(=O)N2 (centres undefined) | Non-Toxic | – | – |
| CN(Cc1ccccc1)c1ccc(CCCC2(C)C(=O)Nc3ccccc32)cc1 (racemic) | Non-Toxic | Active | – |
| COc1ccc(N2C(=O)C(C)(CCCc3ccc(N(C)C)cc3)c3ccccc32)cc1 (centres undefined) | Non-Toxic | – | – |
| CN(C)c1ccc(CCCC2(C)C(=O)Nc3ccccc32)cc1 (racemic) | Non-Toxic | >100% | Activity [5]: Non-Toxic |
| CN(C)c1ccc(CCCC2(C)C(=O)Nc3ccc(O)cc32)cc1 (racemic) | Non-Toxic | >100% | Activity [5]: Non-Toxic; IC50 [6]: 1.9 µM; Activity [10]: Active |
| CCN(CC)c1ccc(CCCC2C(=O)Nc3ccccc32)cc1 (racemic) | Non-Toxic | >100% | Activity [5]: Non-Toxic |

From ChEMBL document CHEMBL4043176, “Synthesis of 3-[4-(dimethylamino)phenyl]alkyl-2-oxindole derivatives and their effects on neuronal cell death” (Bioorg Med Chem Lett, 2017)
